Results published in article PMC3205922 (Biochemistry, 2011).
Read-outs that look alike come from different tables or passages of the source. Non-standard residues stand in square brackets, D forms with d. No end group written: not given here. pT = C[C@@H](OP(=O)(O)O)[C@H](N)C(=O)O

Legend:
[1] = target: T1, truncated wild-type LRRK2 (aa 970–2527) (Homo sapiens, UniProt Q5S007); format: biochemical; conditions: for KA (ATP): t-WT
[2] = target: T2, LRRK2 mutant t-G2019S (aa 970–2527) (Homo sapiens, UniProt Q5S007, G2019S); format: biochemical; conditions: for KA (ATP): t-G2019S
[3] = target: T1, truncated wild-type LRRK2 (aa 970–2527); assay: TR-FRET assay of PLK-peptide phosphorylation; format: biochemical
Method in brief: (§1)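 Baculovirus-expressed truncated LRRK2 (aa 970–2527). ATP varied at several fixed PLK-peptide levels. Started with 4 nM enzyme; duplicate wells, RT, 4 h. Stopped with 10 mM EDTA; 2 nM Eu-anti-phospho-PLK added for 2 h; TR-FRET read. Initial velocities fitted by nonlinear least squares to two-substrate rate equations.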

[4] = target: T2, LRRK2 mutant t-G2019S (aa 970–2527); assay: TR-FRET assay of PLK-peptide phosphorylation, initial velocity and inhibition; format: biochemical
Method in brief: as §1

[5] = tested on: t-wt LRRK2 (GTPase activity); assay: Radiometric TLC assay of LRRK2-catalyzed GTP hydrolysis; format: biochemical, human; conditions: pH 7.4, room temperature, Michaelis-Menten fit
Method in brief: (§2)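 Baculovirus-expressed truncated LRRK2 (aa 970–2527), wild-type or G2019S. Run in triplicate, 20 min at room temperature, quenched with 20 mM EDTA. GDP resolved by PEI-cellulose TLC (0.5 M KH2PO4, pH 3.4) and scintillation-counted. Initial velocities versus [GTP] fitted to Michaelis-Menten.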

[6] = tested on: mutant t-G2019S (GTPase activity); assay: as above; format: biochemical, human
Method in brief: as §2

truncated LRRK2 proteins = assay: Effect of GTP or GDP on kinase activity; format: biochemical, human; conditions: in vitro
t-wt LRRK2 = t-wt LRRK2 (Homo sapiens, UniProt Q5S007); format: biochemical; conditions: t-wt LRRK2 treated with NEM
[7] = target: Truncated LRRK2 mutant G2019S (aa 970–2527) (human) (UniProt Q5S007); assay: enzyme inhibition kinetics
[8] = target: Truncated wild-type LRRK2 (aa 970–2527) (human, UniProt Q5S007 970-2527); assay: enzyme inhibition kinetics
Sequence of Truncated wild-type LRRK2 (aa 970–2527) (Q5S007 970-2527): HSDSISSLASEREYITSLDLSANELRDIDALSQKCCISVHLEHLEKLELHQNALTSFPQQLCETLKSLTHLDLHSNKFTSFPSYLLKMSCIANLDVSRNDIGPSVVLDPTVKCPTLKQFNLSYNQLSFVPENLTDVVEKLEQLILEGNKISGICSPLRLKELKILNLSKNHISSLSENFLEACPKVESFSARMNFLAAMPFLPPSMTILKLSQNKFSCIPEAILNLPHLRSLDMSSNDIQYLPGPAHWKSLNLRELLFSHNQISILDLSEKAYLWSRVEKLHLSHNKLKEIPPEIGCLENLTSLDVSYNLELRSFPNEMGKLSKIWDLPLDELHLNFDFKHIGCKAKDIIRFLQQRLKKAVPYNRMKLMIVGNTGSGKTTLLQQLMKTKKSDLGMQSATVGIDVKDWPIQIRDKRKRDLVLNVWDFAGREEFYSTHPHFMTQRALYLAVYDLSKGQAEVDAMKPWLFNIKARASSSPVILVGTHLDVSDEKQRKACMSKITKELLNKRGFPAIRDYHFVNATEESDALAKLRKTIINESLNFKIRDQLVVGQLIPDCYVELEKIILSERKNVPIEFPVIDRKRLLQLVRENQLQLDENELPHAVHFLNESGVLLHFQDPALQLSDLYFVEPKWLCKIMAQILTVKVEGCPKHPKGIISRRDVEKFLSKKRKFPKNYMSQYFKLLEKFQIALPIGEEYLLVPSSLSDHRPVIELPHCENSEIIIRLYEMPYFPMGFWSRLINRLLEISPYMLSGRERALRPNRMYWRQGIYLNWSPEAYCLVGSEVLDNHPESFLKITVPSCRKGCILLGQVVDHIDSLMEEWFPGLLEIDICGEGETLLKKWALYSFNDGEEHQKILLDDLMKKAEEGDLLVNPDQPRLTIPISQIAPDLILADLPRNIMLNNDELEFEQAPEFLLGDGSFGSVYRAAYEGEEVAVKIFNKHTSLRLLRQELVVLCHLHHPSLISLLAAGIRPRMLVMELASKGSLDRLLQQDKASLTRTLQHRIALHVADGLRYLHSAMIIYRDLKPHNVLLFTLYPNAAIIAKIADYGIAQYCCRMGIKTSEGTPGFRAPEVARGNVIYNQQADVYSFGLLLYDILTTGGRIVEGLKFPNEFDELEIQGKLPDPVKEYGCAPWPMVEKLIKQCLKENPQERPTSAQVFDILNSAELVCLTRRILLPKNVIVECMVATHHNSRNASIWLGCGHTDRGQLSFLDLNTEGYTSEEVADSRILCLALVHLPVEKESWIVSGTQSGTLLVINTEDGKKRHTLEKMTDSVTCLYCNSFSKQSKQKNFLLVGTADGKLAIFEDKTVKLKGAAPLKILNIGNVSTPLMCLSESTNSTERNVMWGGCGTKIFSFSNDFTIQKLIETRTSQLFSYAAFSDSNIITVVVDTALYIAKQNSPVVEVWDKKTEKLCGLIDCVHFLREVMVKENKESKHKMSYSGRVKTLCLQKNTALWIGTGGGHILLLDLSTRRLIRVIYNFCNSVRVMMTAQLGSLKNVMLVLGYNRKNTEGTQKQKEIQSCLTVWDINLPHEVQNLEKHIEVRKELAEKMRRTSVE

T1 sequence (Q5S007 970-2527): as above
Sequence of Truncated LRRK2 mutant G2019S (aa 970–2527) (human) (Q5S007 970-2527 G2019S): as the sequence (Q5S007 970-2527) above, with G1050S counted along it
T2 sequence (Q5S007 970-2527 G2019S): as the sequence (Q5S007 970-2527) above, with G1050S counted along it
Sequence of t-wt LRRK2 (Q5S007 970-2527): as the sequence (Q5S007 970-2527) above

In the case of `Nc1ncnc2c1ncn2[C@@H]1O[C@H](COP(=O)(O)OP(=O)(O)OP(=O)(O)O)[C@@H](O)[C@H]1O` [ATP], the “KA (ATP)” value ([1]; phosphoryl acceptor LRRKtide) is reported as 69 ± 6.6 µM, the “KA (ATP)” value ([1]; phosphoryl acceptor LRRKtide^S) is reported as 77 ± 19 µM and the “KA (ATP)” value ([2]; phosphoryl acceptor LRRKtide) is reported as 101 ± 16 µM. The “KA (ATP)” value ([2]; phosphoryl acceptor LRRKtide^S) was 161 ± 38 µM, the “KA (ATP)” value ([3]; t-WT, phosphoryl acceptor PLK-peptide) was 7.1 ± 0.7 µM and the “KA (ATP)” value ([4]; phosphoryl acceptor PLK-peptide) was 10 ± 3.9 µM.

RLGRDKYKTLRQIRQ [LRRKtide] was tested, and the Kb [1] was 87 ± 11 µM and the Kb [2] was 79 ± 11 µM.

With `Nc1nc2c(ncn2[C@@H]2O[C@H](COP(=O)(O)OP(=O)(O)OP(=O)(O)O)[C@@H](O)[C@H]2O)c(=O)[nH]1` [GTP] the KGTP [5] was 0.7 ± 0.1 mM, the “kcat (GTP hydrolysis)” value ([5]; triplicate) was 0.04 ± 0.004 s⁻¹ and the “decrease of GTPase activity by the mutation” value ([6]; t-G2019S versus t-wt) was 20%. For the same molecule, the KGTP ([6]; t-G2019S, pH 7.4, room temperature, Michaelis-Menten fit) was 0.4 ± 0.1 mM, the “kcat (GTP hydrolysis)” value ([6]; t-G2019S, pH 7.4, room temperature, Michaelis-Menten fit, triplicate) was 0.03 ± 0.002 s⁻¹ and the “effect on kinase activity” value (truncated LRRK2 proteins) was “unable to detect any effect”.

In the case of RRRSLLE [PLK-peptide], the “tighter binding relative to LRRKtide” value ([3]; from differences in Km values) is reported as over 200 fold, the α ([3]; t-WT, TR-FRET, interaction factor (eq 3)) is reported as 0.5 ± 0.1 and the α ([4]; TR-FRET, interaction factor (eq 3)) is reported as 0.6 ± 0.3.

For `Nc1nc2c(ncn2[C@@H]2O[C@H](COP(=O)(O)OP(=O)(O)O)[C@@H](O)[C@H]2O)c(=O)[nH]1` [GDP], the “effect on kinase activity” value (truncated LRRK2 proteins) was “unable to detect any effect”.

“RRRSLLE (Only the motif RRRSLLE is printed; The Ser is the phosphoaccept) [PLK-peptide]” showed a Kb ([3]; read-out: KB (phosphoryl acceptor), t-WT, TR-FRET, averaged from two independent experiments) of 430 ± 50 nM and a Kb ([4]; read-out: KB (phosphoryl acceptor), TR-FRET, averaged from two independent experiments) of 500 ± 200 nM.

For `CCN1C(=O)C=CC1=O` [NEM, N-ethylmaleimide], the “inhibition of LRRK2, dose-response” value (t-wt LRRK2) was “complete inhibition at high NEM concentration”.

`Nc1ncnc2c1ncn2[C@@H]1O[C@H](COP(=O)(O)OP(=O)(O)O)[C@@H](O)[C@H]1O` [ADP] was tested, and the inhibition mechanism ([2]; LRRKtide phosphorylation, variable substrate LRRKtide) was “noncompetitive”.

Work on LRRKtide^A (peptide) yielded a Ki,e (variable substrate ATP, noncompetitive; LRRKtide^S phosphorylation) [7] of 0.8 mM, a Ki,e (variable substrate ATP, noncompetitive; PLK-peptide phosphorylation) [7] of 0.8 mM and a Ki,ea (variable substrate ATP, noncompetitive; LRRKtide^S phosphorylation) [7] of 0.5 mM. It also gave a Ki,ea (variable substrate ATP, noncompetitive; PLK-peptide phosphorylation) [7] of 0.5 mM, a Ki,ea (variable substrate LRRKtide^S, competitive) [7] of 0.5 mM and a Ki,ea (variable substrate PLK-peptide, competitive) [7] of 0.5 mM.

RLGRDKYK[pT]LRQIRQ (not fully specified; printed as RLGRDKYK(PO4)TLRQIRQ) [PO4-LRRKtide]: binds [8].
